Test results as given in ChEMBL document CHEMBL4033671, “Synthesis and biological evaluation of N-(carbobenzyloxy)-l-phenylalanine and N-(carbobenzyloxy)-l-aspartic acid-β-benzyl ester derivatives as potent topoisomerase IIα inhibitors” (Bioorg Med Chem, 2017).
pIC50: −log10 of the molar value.

How the values were obtained:
[1] = target: T1, DNA topoisomerase 1 (Homo sapiens) (UniProt P11387); test: Inhibition of human recombinant topoisomerase-1 assessed as decrease in relaxation of supercoiled DNA pBR322 at 20 uM after 30 mins by ethidium bromide staining-based agarose gel electrophoresis relative to control
T1 sequence (whole entry): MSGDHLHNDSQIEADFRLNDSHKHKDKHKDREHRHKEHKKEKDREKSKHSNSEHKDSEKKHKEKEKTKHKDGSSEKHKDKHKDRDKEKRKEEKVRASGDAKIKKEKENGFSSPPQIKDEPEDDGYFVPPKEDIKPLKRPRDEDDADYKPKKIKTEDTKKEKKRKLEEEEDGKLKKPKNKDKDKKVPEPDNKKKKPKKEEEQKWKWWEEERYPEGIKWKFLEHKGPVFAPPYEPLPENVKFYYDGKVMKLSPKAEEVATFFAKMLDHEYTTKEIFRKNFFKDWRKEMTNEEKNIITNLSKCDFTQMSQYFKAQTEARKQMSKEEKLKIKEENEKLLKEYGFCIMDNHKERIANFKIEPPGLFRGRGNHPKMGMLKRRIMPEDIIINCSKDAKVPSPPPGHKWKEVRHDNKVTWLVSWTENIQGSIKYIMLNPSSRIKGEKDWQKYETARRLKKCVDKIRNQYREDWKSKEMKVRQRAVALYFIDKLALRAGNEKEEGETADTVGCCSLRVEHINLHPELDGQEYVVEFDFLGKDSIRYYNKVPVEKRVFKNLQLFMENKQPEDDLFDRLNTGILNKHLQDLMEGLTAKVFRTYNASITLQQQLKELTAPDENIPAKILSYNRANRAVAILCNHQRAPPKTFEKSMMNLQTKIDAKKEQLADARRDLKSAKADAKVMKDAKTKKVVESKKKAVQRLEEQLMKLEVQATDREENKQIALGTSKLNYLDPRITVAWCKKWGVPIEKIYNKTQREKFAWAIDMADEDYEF
Method in brief: (§1)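 Relaxation of 500 ng supercoiled pBR322 by 1 unit human topoisomerase I or IIα in reaction buffer, with or without compound (100 µM; 20 µM for selected compounds). Incubated 37 °C for 30 min, stopped with 0.77% SDS/77 mM EDTA. Products run on 1% agarose in TBE at 83 V for 60 min, stained 30 min in ethidium bromide (0.5 µg/mL), imaged under UV; percent inhibition recorded.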

[2] = target: T1, DNA topoisomerase 1 (Homo sapiens); test: Inhibition of human recombinant topoisomerase-1 assessed as decrease in relaxation of supercoiled DNA pBR322 at 100 uM after 30 mins by ethidium bromide staining-based agarose gel electrophoresis relative to control; method in brief: as §1
MCF7 = test: Antiproliferative activity against human MCF7 cells after 48 hrs by MTT assay; assay type: functional, cell-based; conditions: MCF7, 48 h
Method in brief: (§2)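 Cells seeded at 5×10⁴ per well, left 12 h, then exposed to serial dilutions (final 0, 5.0, 10.0, 20.0, 40.0, 80.0, 100.0 µM) for 48 h. MTT (5.0 mg/mL stock, 10 µL) added for 4 h, formazan dissolved in DMSO, absorbance read at 490 nm. Inhibition = (1−A_treatment/A_control)×100%; IC50 is the concentration giving 50% growth inhibition. Triplicate wells, at least three independent experiments, mean ± SD.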

A549 = test: Antiproliferative activity against human A549 cells after 48 hrs by MTT assay; assay type: functional, cell-based; conditions: A549, 48 h; method in brief: as §2
HeLa = test: Antiproliferative activity against human HeLa cells after 48 hrs by MTT assay; assay type: functional, cell-based; method in brief: as §2
MGC-803 = test: Antiproliferative activity against human MGC803 cells after 48 hrs by MTT assay; assay type: functional, cell-based; conditions: MGC-803, 48 h; method in brief: as §2
[3] = target: T2, DNA topoisomerase 2-alpha (Homo sapiens, UniProt P11388); test: Inhibition of human recombinant topoisomerase-2alpha expressed in Escherichia coli assessed as decrease in relaxation of supercoiled DNA pBR322 at 100 uM after 30 mins by ethidium bromide staining-based agarose gel electrophoresis relative to control; method in brief: as §1
[4] = target: T2, DNA topoisomerase 2-alpha; test: Inhibition of human recombinant topoisomerase-2alpha expressed in Escherichia coli assessed as decrease in relaxation of supercoiled DNA pBR322 at 20 uM after 30 mins by ethidium bromide staining-based agarose gel electrophoresis relative to control; method in brief: as §1
[5] = target: T2, DNA topoisomerase 2-alpha; test: Inhibition of human recombinant topoisomerase-2alpha expressed in Escherichia coli assessed as decrease in relaxation of supercoiled DNA pBR322 after 30 mins by ethidium bromide staining-based agarose gel electrophoresis; method in brief: as §1

T2 sequence (P11388 whole entry): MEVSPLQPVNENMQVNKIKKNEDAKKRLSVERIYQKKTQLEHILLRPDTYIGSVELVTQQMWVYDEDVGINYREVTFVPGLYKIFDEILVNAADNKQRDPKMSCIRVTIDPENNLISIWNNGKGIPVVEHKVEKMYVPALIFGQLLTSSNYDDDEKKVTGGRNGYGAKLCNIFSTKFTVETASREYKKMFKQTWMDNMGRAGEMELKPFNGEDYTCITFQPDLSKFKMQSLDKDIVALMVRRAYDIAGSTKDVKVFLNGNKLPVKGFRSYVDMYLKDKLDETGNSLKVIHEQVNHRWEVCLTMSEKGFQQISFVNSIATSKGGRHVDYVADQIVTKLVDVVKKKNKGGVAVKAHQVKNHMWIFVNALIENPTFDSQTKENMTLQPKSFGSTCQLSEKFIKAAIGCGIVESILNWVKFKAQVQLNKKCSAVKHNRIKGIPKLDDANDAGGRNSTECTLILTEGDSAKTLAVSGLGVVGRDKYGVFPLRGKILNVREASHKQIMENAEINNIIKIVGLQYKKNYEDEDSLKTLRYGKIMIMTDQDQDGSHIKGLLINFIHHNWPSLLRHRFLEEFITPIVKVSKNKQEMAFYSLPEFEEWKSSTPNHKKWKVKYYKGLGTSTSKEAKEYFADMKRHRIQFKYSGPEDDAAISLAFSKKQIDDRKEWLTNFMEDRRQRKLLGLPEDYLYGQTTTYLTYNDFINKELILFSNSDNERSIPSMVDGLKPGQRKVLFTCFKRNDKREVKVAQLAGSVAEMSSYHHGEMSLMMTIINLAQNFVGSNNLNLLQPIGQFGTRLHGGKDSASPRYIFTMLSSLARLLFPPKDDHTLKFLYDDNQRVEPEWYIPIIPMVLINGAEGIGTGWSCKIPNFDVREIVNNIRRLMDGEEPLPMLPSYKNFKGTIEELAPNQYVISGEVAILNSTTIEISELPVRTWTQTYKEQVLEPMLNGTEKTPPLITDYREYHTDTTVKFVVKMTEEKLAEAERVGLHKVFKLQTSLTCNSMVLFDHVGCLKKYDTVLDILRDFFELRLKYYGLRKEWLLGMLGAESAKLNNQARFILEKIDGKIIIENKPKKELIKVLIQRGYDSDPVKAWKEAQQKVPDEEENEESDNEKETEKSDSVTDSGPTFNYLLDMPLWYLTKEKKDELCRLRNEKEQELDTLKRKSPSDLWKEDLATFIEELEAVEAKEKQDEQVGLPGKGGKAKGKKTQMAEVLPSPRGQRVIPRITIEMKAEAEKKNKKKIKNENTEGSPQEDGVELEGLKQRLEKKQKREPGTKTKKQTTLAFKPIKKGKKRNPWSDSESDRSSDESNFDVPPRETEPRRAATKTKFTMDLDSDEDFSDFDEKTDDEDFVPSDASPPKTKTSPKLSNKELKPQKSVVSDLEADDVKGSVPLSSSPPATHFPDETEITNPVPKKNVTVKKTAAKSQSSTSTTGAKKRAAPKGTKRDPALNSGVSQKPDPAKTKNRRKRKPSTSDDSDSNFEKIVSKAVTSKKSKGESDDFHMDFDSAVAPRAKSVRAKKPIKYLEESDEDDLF

SMILES	inhibition [1] [%]	inhibition [2] [%]	pIC50 (MCF7)	pIC50 (A549)	pIC50 (HeLa)	pIC50 (MGC-803)	inhibition [3] [%]	inhibition [4] [%]	pIC50 [5]
COc1ccc(C(=O)OC[C@H](Cc2ccccc2)NC(=O)[C@H](CC(=O)OCc2ccccc2)NC(=O)OCc2ccccc2)cc1OC	-0	20.2	4.55	4.32	4.40	4.37	84.6	49.8	–
COc1ccc(C(=O)OC[C@H](Cc2ccccc2)NC(=O)[C@H](Cc2ccccc2)NC(=O)OCc2ccccc2)cc1OC	–	5.4	4.38	< 4.30	4.46	4.39	83.2	28.1	–
O=C(N[C@@H](Cc1ccccc1)C(=O)N[C@H](COC(=O)c1ccccc1Cl)Cc1ccccc1)OCc1ccccc1	–	-0	4.37	< 4.30	< 4.30	4.37	4.1	–	–
O=C(C[C@H](NC(=O)OCc1ccccc1)C(=O)N[C@H](COC(=O)c1ccccc1)Cc1ccccc1)OCc1ccccc1	–	-0	4.40	4.34	4.55	4.49	68.4	20.1	–
CC[C@@]1(O)C(=O)OCc2c1cc1n(c2=O)Cc2cc3ccccc3nc2-1 [CAMPTOTHECIN]	–	–	4.54	4.87	5.00	5.02	–	–	–
O=C(N[C@@H](Cc1ccccc1)C(=O)N[C@H](COC(=O)c1ccccc1)Cc1ccccc1)OCc1ccccc1	-0	29.5	4.39	4.31	4.52	4.41	75.7	25.6	–
O=C(C[C@H](NC(=O)OCc1ccccc1)C(=O)N[C@H](COC(=O)c1ccccc1Cl)Cc1ccccc1)OCc1ccccc1	–	-0	< 4.30	< 4.30	< 4.30	< 4.30	41.4	–	–
Cc1ccccc1C(=O)OC[C@H](Cc1ccccc1)NC(=O)[C@H](Cc1ccccc1)NC(=O)OCc1ccccc1	–	7.3	4.41	< 4.30	4.40	4.37	62.8	42.1	–
Cc1ccccc1C(=O)OC[C@H](Cc1ccccc1)NC(=O)[C@H](CC(=O)OCc1ccccc1)NC(=O)OCc1ccccc1	–	-0	4.38	< 4.30	4.35	< 4.30	28.2	–	–
COc1cc([C@@H]2c3cc4c(cc3[C@@H](O[C@@H]3O[C@@H]5CO[C@@H](C)O[C@H]5[C@H](O)[C@H]3O)[C@H]3COC(=O)[C@H]23)OCO4)cc(OC)c1O [ETOPOSIDE]	–	–	4.62	4.70	4.80	4.68	–	–	–
O=C(C[C@H](NC(=O)OCc1ccccc1)C(=O)N[C@H](COC(=O)c1ccc(Cl)cc1)Cc1ccccc1)OCc1ccccc1	–	9.5	4.66	4.52	4.75	4.55	92.9	51.2	–
O=C(O)C[C@H](NC(=O)OCc1ccccc1)C(=O)O	–	–	–	–	–	–	–	–	4.57
CCC(=O)OC[C@H](Cc1ccccc1)NC(=O)[C@H](CC(=O)OCc1ccccc1)NC(=O)OCc1ccccc1	-0	45.2	4.39	< 4.30	4.30	< 4.30	63.8	19.7	–
CC(=O)OC[C@H](Cc1ccccc1)NC(=O)[C@H](CC(=O)OCc1ccccc1)NC(=O)OCc1ccccc1	-0	15	4.33	< 4.30	< 4.30	< 4.30	6.7	–	–
O=C(N[C@@H](Cc1ccccc1)C(=O)N[C@H](COC(=O)c1ccc(Cl)cc1)Cc1ccccc1)OCc1ccccc1	–	-0	4.44	4.37	4.65	4.42	3.2	–	–
CCC(=O)OC[C@H](Cc1ccccc1)NC(=O)[C@H](Cc1ccccc1)NC(=O)OCc1ccccc1	–	-0	< 4.30	< 4.30	< 4.30	< 4.30	86.1	45.6	–
